PubChem BioAssay AID588627 (Johns Hopkins Ion Channel Center, 2011)
Hit rate of the full screen: of about 310,000 compounds, about 1,400 (0.45%) were called active.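 How the source made its calls: active means calcium response B-score plate-corrected fluorescence ratio at least 3 library SD, with starting fluorescence B-score inside 5 SD; inactive means the rest.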 Shown is part of a subset that was picked to be rich in actives.

Molecular target: Mas-related G-protein coupled receptor member X1 (Homo sapiens) (UniProt Q96LB2)
Test: MrgX1 activation via calcium signaling – HEK293 cells, Fluo-4 calcium flux, primary screen (AID 588627);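 on B-score: B-score of the peak-minus-trough calcium fluorescence change over baseline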
Settings: Fluo-4 calcium fluorescence, agonist mode, at 10 µM; active compounds read high
Method in brief: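 Material: MrgX1-expressing HEK293 cells / Dosing: compound as first of three additions / Incubation: overnight seeding, then 1 h dark dye loading / Signal: Fluo-4 NW calcium fluorescence / Evaluation: B-scored fluorescence response ratio / Benchmarks: positive and negative control wells on each plate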

Sequence of Mas-related G-protein coupled receptor member X1 (Homo sapiens) (Q96LB2 whole entry, looked up): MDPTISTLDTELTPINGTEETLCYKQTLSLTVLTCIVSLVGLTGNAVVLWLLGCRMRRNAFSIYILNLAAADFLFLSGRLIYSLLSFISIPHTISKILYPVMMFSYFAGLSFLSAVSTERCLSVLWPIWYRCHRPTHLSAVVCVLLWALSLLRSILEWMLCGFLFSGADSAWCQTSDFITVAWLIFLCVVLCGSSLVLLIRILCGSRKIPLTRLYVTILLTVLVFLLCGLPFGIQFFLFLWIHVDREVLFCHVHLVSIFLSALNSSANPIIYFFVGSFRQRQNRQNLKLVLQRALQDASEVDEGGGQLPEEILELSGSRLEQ

**Q.** COc1ccnc(Oc2ccccc2)n1 was tested. Which B-score did it give?
**A.** Its B-score is “inactive”.

**Q.** For Cc1ccnc(-n2sc3ccccc3c2=O)n1, which B-score is on record?
**A.** Its B-score is 37 (active).

**Q.** For Cc1cc2nc(C(F)(F)F)cc(-c3cccs3)n2n1, which B-score is on record?
**A.** The B-score was “inactive”.

**Q.** With C/C(=N\NC(=O)c1ccc2ccccc2c1)c1cccnc1 as the molecule, how does the B-score read?
**A.** Its B-score is “inactive”.

**Q.** How did the B-score turn out when CC(C)=CCc1c(O)c(CC=C(C)C)c2occ(-c3ccc(O)cc3)c(=O)c2c1O was run?
**A.** The B-score was 29.8 (active).

**Q.** Which B-score does the source give for CCN1/C(=C\c2ccc3ccccc3[n+]2CC)Sc2cc(C)ccc21 here?
**A.** The B-score was “inactive”.

**Q.** For O=[N+]([O-])/C=C/c1ccc2c(ccn2Cc2ccccc2)c1, which B-score is on record?
**A.** The B-score was 37.8 (active).

**Q.** With COC(=O)Cn1cc(/C=C/[N+](=O)[O-])c2ccccc21 as the molecule, how does the B-score read?
**A.** Its B-score is 31.6 (active).

**Q.** Which B-score does the source give for c1ccc2c(CSCc3nc4ccccc4[nH]3)cccc2c1 here?
**A.** The B-score was “inactive”.

**Q.** For CC(=O)N/C(=C/c1ccc(Cl)cc1)C(=O)NCCc1c[nH]c2ccccc12, which B-score is on record?
**A.** The B-score was “inactive”.

**Q.** Which B-score does the source give for Cc1ccsc1C1C(C#N)=C(N)OC2=C1C(=O)CC(C)(C)C2 (stereo not drawn) here?
**A.** The B-score was “inactive”.

**Q.** CC1CCCCN1S(=O)(=O)c1ccc(C(=O)Nc2nnc(-c3cccs3)o2)cc1 (stereo not drawn) was tested. Which B-score did it give?
**A.** The B-score was 48.6 (active).

**Q.** For Cc1c(C)c2c(OCC(=O)NCCCO)cc3c(c2oc1=O)CCC(C)(C)O3, which B-score is on record?
**A.** The B-score was “inactive”.

**Q.** For COc1ccc(-n2nc(C(=O)NCC(=O)N3CCC(C(N)=O)CC3)c3ccccc3c2=O)cc1OC, which B-score is on record?
**A.** The B-score was “inactive”.

**Q.** Which B-score does the source give for O=C1c2ccccc2C(=O)N1c1cccc2ccccc12 here?
**A.** The B-score was “inactive”.

**Q.** For Cc1ccc(CS(=O)(=O)CCC(=O)NC2CC2)cc1, which B-score is on record?
**A.** The B-score was “inactive”.

**Q.** With Cc1nn(C)c(C)c1C(C)NC(=O)c1ccc(OC2CCN(Cc3ccccn3)CC2)cc1 (stereo not drawn) as the molecule, how does the B-score read?
**A.** Its B-score is “inactive”.

**Q.** Which B-score does the source give for Cc1ccc(CNC(=O)c2c(-c3ccccc3)noc2C)cc1 here?
**A.** The B-score was “inactive”.

**Q.** C[n+]1ccc(/C=C/c2c[nH]c3ccccc23)cc1 was tested. Which B-score did it give?
**A.** The B-score was “inactive”.

**Q.** CC(C)C(=O)NCC(c1cccs1)S(=O)(=O)c1ccc(F)cc1 (stereo not drawn) was tested. Which B-score did it give?
**A.** The B-score was “inactive”.

**Q.** How did the B-score turn out when Cn1c(N)cc(-c2ccc(F)cc2)c(C#N)c1=O was run?
**A.** The B-score was “inactive”.

**Q.** Which B-score does the source give for COc1ccc2c(c1)SC(C)CC2=O (stereo not drawn) here?
**A.** The B-score was “inactive”.

**Q.** CCCC1OC23CCCCC2C(C#N)(C#N)C1(C#N)C(=N)O3 (stereo not drawn) was tested. Which B-score did it give?
**A.** The B-score was “inactive”.

**Q.** For COc1cc(CO)ccc1OCC(=O)Nc1cccc2ccccc12, which B-score is on record?
**A.** Its B-score is “inactive”.

**Q.** With Cc1ccc(-n2[nH]c(C)c(/C=N/N3C(=O)c4cccc5cccc(c45)C3=O)c2=O)cc1 as the molecule, how does the B-score read?
**A.** Its B-score is 104 (active).

**Q.** How did the B-score turn out when CC(=O)Nc1ccc(NC(=O)CS(=O)(=O)c2cn(CC(=O)N3CCCCC3)c3ccccc23)cc1 was run?
**A.** The B-score was “inactive”.

**Q.** For COc1ccc(OCCCC(=O)OC(C)C(=O)Nc2ccccc2[N+](=O)[O-])cc1 (stereo not drawn), which B-score is on record?
**A.** Its B-score is “inactive”.

**Q.** For CC1CCCN(S(=O)(=O)c2ccc(C(=O)Nc3nnc(-c4ccncc4)o3)cc2)C1 (stereo not drawn), which B-score is on record?
**A.** Its B-score is “inactive”.

**Q.** O=C1CC2(CCCC2)Oc2ccc(Cl)cc21 was tested. Which B-score did it give?
**A.** The B-score was “inactive”.

**Q.** CNCC(O)c1ccc(O)c(O)c1 (stereo not drawn) was tested. Which B-score did it give?
**A.** Its B-score is 46.8 (active).

**Q.** For O=C1NC(=O)C2C1C(c1ccc([N+](=O)[O-])cc1)=NN2Cc1ccccc1 (stereo not drawn), which B-score is on record?
**A.** Its B-score is 42.5 (active).

**Q.** How did the B-score turn out when Cc1[nH]n(-c2cccc(Cl)c2)c(=O)c1/C=N/n1c(C)nc2ccccc2c1=O was run?
**A.** The B-score was “inactive”.

**Q.** How did the B-score turn out when COc1ccc(C(=O)NNC(=S)NC(=O)c2ccccc2[N+](=O)[O-])cc1 was run?
**A.** The B-score was “inactive”.

**Q.** CC(C)(C)SCCNC(=O)c1cccc([N+](=O)[O-])c1 was tested. Which B-score did it give?
**A.** The B-score was “inactive”.

**Q.** Which B-score does the source give for CCN(CC)c1ccc2oc(=O)c(C)nc2c1 here?
**A.** The B-score was 27 (active).

**Q.** With COC(=O)CNC(c1ccccc1Cl)c1cc(Br)ccc1NC(=O)CCN1CCOCC1 (stereo not drawn) as the molecule, how does the B-score read?
**A.** Its B-score is “inactive”.

**Q.** With NS(=O)(=O)c1ccc(NC(=O)COC(=O)C2(c3ccc(F)cc3)CCCC2)cc1 as the molecule, how does the B-score read?
**A.** Its B-score is “inactive”.

**Q.** With Cc1cc(C)cc(OCC(=O)NC(C)c2ccccc2)c1 (stereo not drawn) as the molecule, how does the B-score read?
**A.** The B-score was “inactive”.

**Q.** How did the B-score turn out when O=C1/C(=C\c2ccsc2)NC(=S)N1c1ccccc1 was run?
**A.** The B-score was “inactive”.

**Q.** Which B-score does the source give for CCOc1ccc(C(C)C)cc1S(=O)(=O)n1nc(C)cc1C here?
**A.** Its B-score is “inactive”.

**Q.** With Nc1ccccc1SCc1cc([N+](=O)[O-])cc2c1OCOC2 as the molecule, how does the B-score read?
**A.** Its B-score is “inactive”.

**Q.** With CCCCN1C(=O)/C(=C2/Sc3ccc(Cl)cc3N2CC)SC1=S as the molecule, how does the B-score read?
**A.** Its B-score is 34.9 (active).

**Q.** Which B-score does the source give for CCN(CC)S(=O)(=O)c1ccc(N2CC(C(=O)NCc3cccnc3)CC2=O)cc1 (stereo not drawn) here?
**A.** Its B-score is “inactive”.

**Q.** COc1cc2c3c(c1)/C(=C1/SC(=S)NC1=O)C(=O)N3C(C)(C)C=C2C was tested. Which B-score did it give?
**A.** The B-score was “inactive”.

**Q.** COc1ccc(C(=O)NC(=S)NC2CCCCC2)cc1 was tested. Which B-score did it give?
**A.** Its B-score is “inactive”.

**Q.** How did the B-score turn out when CC(=O)OCC(COC(C)=O)OC(C)=O was run?
**A.** The B-score was “inactive”.

**Q.** COc1ccc(-c2ccnc(SCC(=O)N3CCOCC3)n2)cc1 was tested. Which B-score did it give?
**A.** Its B-score is “inactive”.

**Q.** With O=C(NCCCN1CCN(c2ccc(F)cc2)CC1)Nc1ccc([N+](=O)[O-])cc1 as the molecule, how does the B-score read?
**A.** The B-score was “inactive”.

**Q.** With CC(C)OCCCNC(=O)c1ccc(C2SCC(=O)N2Cc2ccco2)cc1 (stereo not drawn) as the molecule, how does the B-score read?
**A.** The B-score was “inactive”.

**Q.** How did the B-score turn out when CCN1/C(=C/c2ccc3ccc(C)cc3[n+]2CC)Sc2ccccc21 was run?
**A.** The B-score was 123 (active).

**Q.** How did the B-score turn out when Cc1cccc(-c2nc3c(c(SCC(=O)N4CCOCC4)n2)CCCC3)c1 was run?
**A.** The B-score was “inactive”.

**Q.** For COc1cc(SC#N)ccc1N=Cc1c(C)[nH]n(-c2ccc(C)cc2)c1=O, which B-score is on record?
**A.** The B-score was “inactive”.

**Q.** O=C(N/N=C/c1cc(Br)c(O)c([N+](=O)[O-])c1)C(O)(c1ccccc1)c1ccccc1 was tested. Which B-score did it give?
**A.** The B-score was “inactive”.

**Q.** With CCC(C)c1ccccc1N1CC(C(=O)N2CCN(S(=O)(=O)c3ccc(F)cc3)CC2)CC1=O (stereo not drawn) as the molecule, how does the B-score read?
**A.** Its B-score is “inactive”.

**Q.** CCS(=O)(=O)n1nc(-c2ccccc2)nc1SCc1ccccc1 was tested. Which B-score did it give?
**A.** Its B-score is 27.5 (active).

**Q.** Which B-score does the source give for O=C(/C=C/c1ccc(Cl)c([N+](=O)[O-])c1)c1cccnc1 here?
**A.** Its B-score is “inactive”.

**Q.** How did the B-score turn out when O=C(C[n+]1ccc2c(c1)nnn2-c1ccccc1)c1ccc(Cl)cc1 was run?
**A.** Its B-score is “inactive”.

**Q.** How did the B-score turn out when O=C(NCC(=O)N1CCCC(C(F)(F)F)C1)c1ccccc1F (stereo not drawn) was run?
**A.** The B-score was “inactive”.

**Q.** Which B-score does the source give for Cc1nc(N)nc(SCc2ccc([N+](=O)[O-])cc2)c1N here?
**A.** The B-score was “inactive”.

**Q.** How did the B-score turn out when CCNC(=O)CCc1nc(-c2ccc(C(C)(C)C)cc2)no1 was run?
**A.** Its B-score is “inactive”.

**Q.** For CCS(=O)(=O)n1nc(-c2ccc(OC)cc2)nc1SC, which B-score is on record?
**A.** The B-score was “inactive”.

**Q.** Which B-score does the source give for Cc1ccc(CSCC(=O)N(C)CC(=O)Nc2cccc(F)c2)cc1 here?
**A.** Its B-score is “inactive”.

**Q.** Which B-score does the source give for O=C(NCCN1CCOCC1)c1cc(-c2cccs2)nc2ccccc12 here?
**A.** The B-score was “inactive”.

**Q.** Which B-score does the source give for COc1cc(NC(=O)c2ccc3c(c2)OCO3)ccc1NC(=O)c1cccs1 here?
**A.** Its B-score is “inactive”.

**Q.** With CCCOc1ccc(Cn2ccnc2)cc1[N+](=O)[O-] as the molecule, how does the B-score read?
**A.** Its B-score is “inactive”.

**Q.** CCOc1ccc(Br)cc1CSC(=N)N was tested. Which B-score did it give?
**A.** Its B-score is “inactive”.

**Q.** O=C(c1cc(C(=O)N2CCN(c3ccc(F)cc3)CC2)cc([N+](=O)[O-])c1)N1CCN(c2ccc(F)cc2)CC1 was tested. Which B-score did it give?
**A.** Its B-score is “inactive”.

**Q.** Cc1ccc(NC2(C#N)C(=O)Nc3ccccc32)cc1 (stereo not drawn) was tested. Which B-score did it give?
**A.** Its B-score is 45 (active).
